These results are taken from the RNAGym collection of RNA variant scans (doi:10.1126/science.aae0568).

To fix the notation:
B1: tRNA (parent)
chain: GUUCCGUUGGCGUAAUGGUAACGCGUCUCCCUCCUAAGGAGAAGACUGCGGGUUCGAGUCCCGUACGGAACG

This sample holds only a part of the variants without activity.

In this data set the parent is B1. In words: yeast fitness relative to wild type (ratio to wild type); higher = fitter; tRNA-Arg(CCU), competitive growth, 37 C, YPD. The method in brief:
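The tRNA-Arg(CCU) gene variants were made by chemical synthesis with a 3% per-site mutation rate at 69 sites and inserted at the native genomic locus of Saccharomyces cerevisiae. After pooling, the strains were competed in YPD at 37°C for 24 hours in six parallel replicates. Gene amplicons from the start population and each end population were read by 100-nucleotide paired-end sequencing, and Darwinian fitness relative to wild type was taken from genotype frequency changes. Genotypes needed ≥ 100 starting reads, and estimates < 0.5 were set to 0.5.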
Consider U7C U16C C29U, for which the yeast fitness was not above 0.5.
As for U16A A21U A45C, the figure is not above 0.5; as for U28A G48A G58C C66G, not above 0.5.
As to U19A A43U C62U, the yeast fitness came out at 0.771.
As for U8C U16A, the figure is 0.934; as for G6A C31A G41A A45U G58C, not above 0.5.
For the variant A37G G38A, the yeast fitness is 0.725.
Take U16C U28A: the yeast fitness amounted to 0.827.
The same measure for U7C A20G: 0.819.
As for C30U A36G G44A C61G, the figure is not above 0.5; as for A14C C61U A70C, not above 0.5; as for U13C A36U C62G A65G, 0.671.
For U2A C11U A14U U19G, the yeast fitness is not above 0.5.
As for U3G C4U A14U A15U A20C C33G A40U C61G, the figure is 0.577.
For U16G G68U, the yeast fitness was 0.853.
On to U28C C49U G52A, for which the yeast fitness came out at 0.619.
As for C5U A37U G56C, the figure is 0.686; as for G10A U35C A42C A43C, not above 0.5.
Consider C27U A36U, for which the yeast fitness amounted to 0.638.
The same measure for C11A C55G C66A: not above 0.5; for U7A A14U C31G: not above 0.5.
As to U28G C33G A45C, the yeast fitness stood at 0.607.
In the case of C11U U35C C46G G52C G68C, the yeast fitness is not above 0.5.
The same measure for C4U A15C C62G: not above 0.5; for U54A C60G C66U: not above 0.5.
Turning to A20C C29G A69C, the yeast fitness stood at 0.539.
Consider U8C G18A C24A A37G A57G A69G, for which the yeast fitness was not above 0.5.
As for C24A C31U A42C G50A, the figure is not above 0.5; as for U32C G68C, 0.808.
As for G23A C30U C49A A57U A70C, the figure is not above 0.5; as for A15G A20U G48A, 0.66.
As for A15C A20G, the figure is 0.78; as for G9A G25A U35G, not above 0.5.
For C24G A42C, the yeast fitness was 0.63.
As for G50U U59G, the yeast fitness is 0.796.
In the case of C31G C34U C46U G56A, the yeast fitness was not above 0.5.
As for C11U U26C, the figure is 0.948; as for C4U C11G A42G C49U A70U, not above 0.5.
Regarding G25C, the yeast fitness is 1.
The same measure for C46A A57U G68C: 0.543.
Take U13C C22G G38C A45U C49G: the yeast fitness is not above 0.5.
The same measure for U59G C60A: 0.509; for A42U A65U: 0.741.
As for G12A C49U G67C A69G, the figure is not above 0.5; as for U8A A14G G39C, not above 0.5; as for U8G A42U A69C, 0.509.
The same measure for C5U G68A: 0.969; for C29G A57U: 0.72; for A20U C30G A69C: 0.597.
Regarding C5A A20U C27A A42G A43G A57C G67C, the yeast fitness came out at 0.565.
The same measure for C5G A21C G39A: not above 0.5.
With A15G C29A C34G U59A C62U, the yeast fitness was not above 0.5.
As for C22G G51A A57U, the figure is not above 0.5; as for G6C U7C G12A C24U C29G G50C C66U, not above 0.5.
As for C5G U7C A14U C24U C46G C62U C66U, the yeast fitness is not above 0.5.
Take G12C C30A: the yeast fitness is 0.786.
In the case of A15C A40C, the yeast fitness worked out at 0.609.
The same measure for G12C C29U A36U: not above 0.5; for C29G C55U A65G C66A: not above 0.5; for U7A A65C A69C: not above 0.5.
In the case of U8G C33U A57C U64C A70G, the yeast fitness was 0.511.
As for C27U C60A, the yeast fitness was 0.552.
The same measure for G17C C24G C34U C66U: 0.548.
The same measure for C11U G38A C60G: not above 0.5; for C4G U7G G12C A20U: not above 0.5; for G41C A45U C55U: not above 0.5.
U3C U13A A20C C30G C31A: the yeast fitness is not above 0.5.
For the variant U2C C29U C31G U35A, the yeast fitness was not above 0.5.
As for U8G C27U G44C U47A C60U, the yeast fitness is not above 0.5.
As for G9C U54A, the figure is 0.658.
For the variant C5U C27G G39C G52A, the yeast fitness is not above 0.5.
U16A C22U U28C U32C A42G C55G: the yeast fitness is not above 0.5.
As to U2G C11U C55G, the yeast fitness was not above 0.5.
Regarding A20G A57G, the yeast fitness was 1.
For the variant U54C G56A C62A, the yeast fitness was not above 0.5.
Consider A21C C27U G50A, for which the yeast fitness was found to be 0.571.
The same measure for C22A C29U A69U: 0.592; for G6C A15U G23A C29U A43G: not above 0.5.
As for U3A C5G A21U C22U U32A C49G, the figure is 0.599; as for C11U U13C C30U, 0.769.
The same measure for C30G G56A: 0.75.
In the case of C5A C24U G51A, the yeast fitness is not above 0.5.
Consider U13A A40G A42G, for which the yeast fitness is not above 0.5.
The same measure for C30A U47C C61A A65C: not above 0.5.
As for A14C A40C G41C C49U C55A A70U, the yeast fitness is not above 0.5.
The same measure for C11G G12A A21G G58A C62G: 0.532.
For A14C C31A, the yeast fitness was found to be 0.669.
The same measure for U19A A21G C29G: 0.543; for U2A U3A: 0.809.
As for U28A G48A C61A, the figure is not above 0.5; as for C27A A36U A37U A65G, not above 0.5.
With C5G C29G C33A, the yeast fitness was not above 0.5.
The same measure for A14G A43U A65U: 0.748; for U7G A20C A70G: not above 0.5; for A42U G50A C60G U64C: not above 0.5.
As for C22U G23C C55U C60G A70C, the figure is not above 0.5; as for G23A C24A C31A A36G, not above 0.5; as for U7G A15U, 0.592.
The same measure for A20G C29U C34U G50A C55G: not above 0.5; for C29A C30A G58C C62U: 0.565; for U3C U32C: 0.839.
Turning to C5U C11U A15G G48C G63U A70U, the yeast fitness was not above 0.5.
The same measure for A21G C22U C60A: not above 0.5.
The same measure for G6A C11U U13C C27G: 0.507; for C27G C29U: 0.578.
As for G12C A14G C33G G44C, the figure is not above 0.5.
Turning to A20G A69U, the yeast fitness is 1.07.
For the variant G25C C49U, the yeast fitness is 1.01.
As for C5G A40G U54A, the figure is 0.579.
As for G38C C66A, the figure is 0.561; as for C30A U59G A69G, 0.599; as for C33U A42G U59A, not above 0.5.
For the variant C5U U13G C33A A37C C61U, the yeast fitness was not above 0.5.
The same measure for C4U A15C C46A A57G C61A A70C: not above 0.5; for A15C A21U A69U: not above 0.5.
As for C5U G51A A65C, the figure is not above 0.5; as for U3G C27G C49G A70G, not above 0.5.
Regarding G9C U32A G56C, the yeast fitness was not above 0.5.
As for C4A C29U C31G C33A, the figure is not above 0.5; as for U2A C29A A45U, 0.542; as for C34U C62A C66U, not above 0.5.
For G23A C33A C34G, the yeast fitness was not above 0.5.
On to U53C C60U, for which the yeast fitness stood at 0.638.
As for A21C G25C A57G, the figure is 0.516; as for C24U A37U G41C A70C, not above 0.5.
Turning to U7C G41A A42C G50C C66U, the yeast fitness worked out at 0.548.
On to A14G A20G, for which the yeast fitness amounted to 0.883.
Consider C4G C27A, for which the yeast fitness is 0.734.
The same measure for A43U U47C C55A A65U A70G: not above 0.5; for U28C: 0.981.
On to U7C A15G G18C C49U, for which the yeast fitness is not above 0.5.
For U16C A43U G51C A57C C60G G67A, the yeast fitness was not above 0.5.
The same measure for U53A A57U A65U: 0.725; for G18A A45U C55A: not above 0.5; for U2G G9A G41A: not above 0.5.
For U8C A14U C34G C46A C62U A69C, the yeast fitness is not above 0.5.
For the variant C24U C31A A57C, the yeast fitness amounted to 0.704.
As for G10C G48A, the figure is 0.851; as for U7A A45U C60A, not above 0.5.
As for U3C C11A C27G C33A A43C C46A A70U, the figure is 0.528; as for U19C G67A, 1; as for U3C G9A A15U C30A C34A A42G, not above 0.5.
For U8G A14G A43C, the yeast fitness is not above 0.5.
Consider C4G C30U G63C, for which the yeast fitness came to 0.628.
C5U C29U A69U: the yeast fitness was 0.72.
With C5G C34A A37U G44A G51A C55A, the yeast fitness came to 0.654.
The same measure for C24G C30G C55G: not above 0.5.
The same measure for C27G C31G U54G A70C: not above 0.5; for U3A U8A U32A U47A A57U: not above 0.5.
As for A14U C24G C27U U54G, the figure is not above 0.5.
Regarding G39A A43U, the yeast fitness came to 0.811.
As for U8A A15C G18C C49U U64A A69U, the figure is 0.651.
As to G39A C66U A70G, the yeast fitness was 0.601.
G9U A20C C29U G50C U59G C62U G68A: the yeast fitness was not above 0.5.
For the variant C27G G63A C66G, the yeast fitness is not above 0.5.
As for U35C U64G C66G, the figure is not above 0.5; as for U28A A36U G52A, 0.777; as for C5U G12C A40C G56C, not above 0.5.
The same measure for G6A A15C C27G G44C C49A U64A: 0.538; for C11G A43U U47A A65U G67C: not above 0.5; for C4U G9A C24G C29G G67A: not above 0.5.
A14U C27U C29G C31U C61G: the yeast fitness is not above 0.5.
With U8A C29U C62U A70U, the yeast fitness is not above 0.5.
Regarding C11U A40U A69C, the yeast fitness was 0.646.
A20C C34G A43C C62U G68C: the yeast fitness is not above 0.5.
With A36U A45U C46U U53C, the yeast fitness is not above 0.5.
As for G58A, the figure is 0.981.
